Source: ChEMBL document CHEMBL4177755, “Combating Drug-Resistant Fungi with Novel Imperfectly Amphipathic Palindromic Peptides” (J Med Chem, 2018)

Legend:
[1] = test system: Candida albicans; experiment: Fungicidal activity against fluconazole-resistant Candida albicans 56214 after 96 hrs; assay type: functional; settings: Candida albicans, 56214, 96 h; read-out: MFC99.9
Procedure, shortened: (§1)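 After the 48 h, 28 °C broth microdilution in MOPS-buffered RPMI 1640 (inoculum (0.5−1) × 10^3 CFU/mL), 50 μL from each well was plated on YM agar for a further 48 h at 28 °C. MFC is the lowest concentration killing at least 99.9% of cells. Triplicate, three biological replicates.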

[2] = test system: Escherichia coli; experiment: Bactericidal activity against Escherichia coli 1005; assay type: functional; settings: read-out: MBC99.9
Procedure, shortened: (§2)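 Wells from the 24 h, 37 °C MHB microdilution plates (bacteria at a final (0.5−1) × 10^5 CFU/mL; peptide diluted in 0.2% BSA) were plated on agar and incubated overnight. MBC is the lowest concentration killing >99.9% of cells. Each test was reproduced at least 3 times.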

[3] = test system: Staphylococcus epidermidis; experiment: Antibacterial activity against Staphylococcus epidermidis ATCC 12228 after 24 hrs; assay type: functional; settings: ATCC 12228, 24 h
Procedure, shortened: (§3)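 Broth microdilution. Mid-log bacteria in MHB at a final (0.5−1) × 10^5 CFU/mL were mixed with equal volumes of peptide serially diluted in 0.2% BSA. Plates were incubated 24 h at 37 °C and read at A492. MIC is the lowest concentration inhibiting 95% of growth. Each test was repeated at least 3 times.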

[4] = test system: Candida albicans; experiment: Fungicidal activity against Candida albicans 14936 after 96 hrs; assay type: functional; settings: Candida albicans, 14936, 96 h; read-out: MFC99.9; procedure, shortened: as §1
[5] = test system: Candida albicans; experiment: Fungicidal activity against fluconazole-resistant Candida albicans 17546 after 96 hrs; assay type: functional; settings: Candida albicans, 17546, 96 h; read-out: MFC99.9; procedure, shortened: as §1
[6] = test system: Escherichia coli; experiment: Antibacterial activity against Escherichia coli ATCC 25922 after 18 hrs in presence of MgCl2 by broth dilution method; assay type: functional; settings: ATCC 25922, 18 h
[7] = test system: Escherichia coli; experiment: Antibacterial activity against Escherichia coli ATCC 25922 after 24 hrs; assay type: functional; settings: ATCC 25922, 24 h; procedure, shortened: as §3
[8] = test system: Staphylococcus aureus; experiment: Antibacterial activity against Staphylococcus aureus ATCC 25923 after 24 hrs; assay type: functional; settings: ATCC 25923, 24 h
Procedure, shortened: (§4)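 Modified NCCLS broth microdilution. Mid-log bacteria at (0.5−1) × 10^5 CFU/mL in MHB were mixed 1:1 with peptide serially diluted in 0.2% BSA and incubated 24 h at 37 °C. Absorbance was read at 492 nm; MIC is the lowest concentration inhibiting 95% of growth. At least 3 repeats.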

[9] = test system: Candida albicans; experiment: Antifungal activity against fluconazole-resistant Candida albicans 56214 after 48 hrs by broth microdilution method; assay type: functional; settings: Candida albicans, 56214, 48 h
Procedure, shortened: (§5)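 Modified CLSI M27-A2 broth microdilution. Yeast at (0.5−1) × 10^3 CFU/mL in MOPS-buffered RPMI 1640 was mixed 1:1 with peptide serially diluted in 0.2% BSA and incubated 48 h at 28 °C. Absorbance was read at 492 nm; MIC is the lowest concentration inhibiting 95% of growth. Triplicate, three biological replicates.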

[10] = test system: Escherichia coli; experiment: Antibacterial activity against Escherichia coli ATCC 25922 after 18 hrs in presence of NH4Cl by broth dilution method; assay type: functional; settings: ATCC 25922, 18 h
[11] = test system: Candida albicans; experiment: Antifungal activity against Candida albicans cgmcc 2.2086 in presence of KCl by broth dilution method; assay type: functional
[12] = test system: Candida albicans; experiment: Antifungal activity against Candida albicans SP3903 after 48 hrs by broth microdilution method; assay type: functional; settings: SP3903, 48 h; procedure, shortened: as §5
[13] = test system: Candida albicans; experiment: Fungicidal activity against Candida albicans SP3931 after 96 hrs; assay type: functional; settings: SP3931, 96 h, read-out: MFC99.9; procedure, shortened: as §1
[14] = test system: Salmonella typhimurium; experiment: Antibacterial activity against Salmonella typhimurium ATCC 14028 after 24 hrs; assay type: functional, Salmonella enterica subsp. enterica serovar Typhimurium; settings: Salmonella enterica, ATCC 14028, 24 h; procedure, shortened: as §3
[15] = test system: Escherichia coli; experiment: Antibacterial activity against Escherichia coli ATCC 25922 after 18 hrs in presence of CaCl2 by broth dilution method; assay type: functional; settings: ATCC 25922, 18 h
[16] = test system: Escherichia coli; experiment: Bactericidal activity against Escherichia coli ATCC 25922; assay type: functional; settings: read-out: MBC99.9; procedure, shortened: as §2
[17] = test system: Candida albicans; experiment: Antifungal activity against Candida albicans isolated from alveolar fluid after 48 hrs by broth microdilution method; assay type: functional; procedure, shortened: as §5
[18] = test system: Escherichia coli; experiment: Antibacterial activity against Escherichia coli ATCC 25922 after 18 hrs in presence of KCl by broth dilution method; assay type: functional; settings: ATCC 25922, 18 h
[19] = test system: Staphylococcus aureus; experiment: Antibacterial activity against Staphylococcus aureus ATCC 29213 after 24 hrs; assay type: functional; settings: ATCC 29213, 24 h; procedure, shortened: as §4
[20] = test system: Candida albicans; experiment: Antifungal activity against Candida albicans SP3876 after 48 hrs by broth microdilution method; assay type: functional; settings: SP3876, 48 h; procedure, shortened: as §5
[21] = test system: Staphylococcus aureus; experiment: Antibacterial activity against methicillin-resistant Staphylococcus aureus ATCC 4330 after 24 hrs; assay type: functional; settings: ATCC 4330, 24 h; procedure, shortened: as §4
[22] = test system: Escherichia coli; experiment: Antibacterial activity against Escherichia coli ATCC 25922 after 18 hrs in presence of FeCl3 by broth dilution method; assay type: functional; settings: ATCC 25922, 18 h
[23] = test system: Candida albicans; experiment: Antifungal activity against Candida albicans SP3931 after 48 hrs by broth microdilution method; assay type: functional; settings: SP3931, 48 h; procedure, shortened: as §5
[24] = test system: Candida parapsilosis; experiment: Antifungal activity against Candida parapsilosis cgmcc 2.3989 after 48 hrs by broth microdilution method; assay type: functional; settings: Lodderomyces parapsilosis, cgmcc 2.3989, 48 h
Procedure, shortened: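 Modified CLSI M27-A2 broth microdilution. Yeast were suspended in MOPS-buffered RPMI 1640 at a final (0.5−1) × 10^3 CFU/mL and mixed 1:1 with peptide serially diluted in 0.2% BSA. Plates were incubated 48 h at 28 °C and read at A492. MIC is the lowest concentration giving 95% inhibition. Run in triplicate with three biological replicates.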

[25] = Cytotoxicity against mouse RAW264.7 cells assessed as cell viability at 2 to 64 uM after 24 hrs by MTT assay relative to control; assay type: cell-based; settings: read-out: Activity
Procedure, shortened: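 MTT viability assay. RAW264.7 or HEK293T cells at (1.0−2.0) × 10^5 per well were exposed to a peptide concentration series for 24 h at 37 °C in 5% CO2. MTT was then added at 0.5 mg/mL final for 4 h; formazan was dissolved in DMSO and read at 570 nm. Results average three independent trials.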

[26] = test system: Candida albicans; experiment: Fungicidal activity against Candida albicans cgmcc 2.2086 after 96 hrs; assay type: functional; settings: cgmcc 2.2086, 96 h, read-out: MFC99.9; procedure, shortened: as §1
[27] = test system: Salmonella typhimurium; experiment: Bactericidal activity against Salmonella typhimurium ATCC 14028; assay type: functional, Salmonella enterica subsp. enterica serovar Typhimurium; settings: Salmonella enterica, read-out: MBC99.9; procedure, shortened: as §2
[28] = test system: Escherichia coli; experiment: Antibacterial activity against Escherichia coli ATCC 25922 after 18 hrs in presence of NaCl by broth dilution method; assay type: functional; settings: ATCC 25922, 18 h
[29] = test system: Candida albicans; experiment: Fungicidal activity against fluconazole-resistant Candida albicans 56452 after 96 hrs; assay type: functional; settings: Candida albicans, 56452, 96 h; read-out: MFC99.9; procedure, shortened: as §1
[30] = test system: Candida albicans; experiment: Antifungal activity against Candida albicans cgmcc 2.2086 in presence of MgCl2 by broth dilution method; assay type: functional
[31] = test system: Candida albicans; experiment: Fungicidal activity against Candida albicans 58288 after 96 hrs; assay type: functional; settings: Candida albicans, 58288, 96 h; read-out: MFC99.9; procedure, shortened: as §1
[32] = test system: Candida albicans; experiment: Antifungal activity against Candida albicans cgmcc 2.2086 in presence of FeCl3 by broth dilution method; assay type: functional
[33] = test system: Candida albicans; experiment: Antifungal activity against Candida albicans 14936 after 48 hrs by broth microdilution method; assay type: functional; settings: Candida albicans, 14936, 48 h; procedure, shortened: as §5

Row | Substance | MFC [1] [µM] | MBC [2] [µM] | MIC95 [3] [µM] | MFC [4] [µM] | MFC [5] [µM] | MIC [6] [µM] | MIC95 [7] [µM] | MIC95 [8] [µM] | MIC95 [9] [µM] | MIC [10] [µM] | MIC [11] [µM] | MIC95 [12] [µM] | MFC [13] [µM] | MIC95 [14] [µM] | MIC [15] [µM] | MBC [16] [µM] | MIC95 [17] [µM] | MIC [18] [µM] | MIC95 [19] [µM] | MIC95 [20] [µM] | further results
1 | H-RRLRLLLRLRR-NH2 | 8 | 4 | 4 | 8 | 16 | 2 | 4 | 4 | 4 | 4 | 32 | 2 | 16 | 4 | 4 | 4 | 4 | 4 | 16 | 4 | MIC95 [21]: 8 µM; MIC [22]: 8 µM; MIC95 [23]: 8 µM; MIC95 [24]: 64 µM; viability at 24 h, up to 64 µM [25]: 70 to 80%; MFC [26]: 16 µM; MBC [27]: 4 µM; MIC [28]: 4 µM; MFC [29]: 8 µM; MIC [30]: 8 µM; MFC [31]: 8 µM; MIC [32]: 8 µM; MIC95 [33]: 8 µM
2 | H-WWRRWRRWW-NH2 | 8 | 8 | 4 | 8 | 4 | 4 | 8 | 4 | 4 | 8 | 16 | 4 | 32 | 8 | 32 | 32 | 8 | 8 | 4 | 4 | MIC95 [21]: 4 µM; MIC [22]: 4 µM; MIC95 [23]: 16 µM; MIC95 [24]: 32 µM; MFC [26]: 16 µM; MBC [27]: 16 µM; MIC [28]: 8 µM; MFC [29]: 8 µM; MIC [30]: 8 µM; MFC [31]: 8 µM; MIC [32]: 8 µM; MIC95 [33]: 8 µM
3 | H-RWWRRWRRWWR-NH2 | 8 | 8 | 4 | 4 | 4 | 8 | 16 | 8 | 4 | 16 | 8 | 2 | 16 | 8 | 32 | 16 | 4 | 16 | 4 | 2 | MIC95 [21]: 4 µM; MIC [22]: 16 µM; MIC95 [23]: 8 µM; MIC95 [24]: 16 µM; MFC [26]: 8 µM; MBC [27]: 32 µM; MIC [28]: 16 µM; MFC [29]: 8 µM; MIC [30]: 8 µM; MFC [31]: 8 µM; MIC [32]: 4 µM; MIC95 [33]: 4 µM
